Experimental data of several laboratories.
Protocols differ between the studies behind these lines.
Target: Mitogen-activated protein kinase kinase kinase 5 (MAP3K5, Homo sapiens, UniProt Q99683)
Residues used in one study (Q99683 1-1374): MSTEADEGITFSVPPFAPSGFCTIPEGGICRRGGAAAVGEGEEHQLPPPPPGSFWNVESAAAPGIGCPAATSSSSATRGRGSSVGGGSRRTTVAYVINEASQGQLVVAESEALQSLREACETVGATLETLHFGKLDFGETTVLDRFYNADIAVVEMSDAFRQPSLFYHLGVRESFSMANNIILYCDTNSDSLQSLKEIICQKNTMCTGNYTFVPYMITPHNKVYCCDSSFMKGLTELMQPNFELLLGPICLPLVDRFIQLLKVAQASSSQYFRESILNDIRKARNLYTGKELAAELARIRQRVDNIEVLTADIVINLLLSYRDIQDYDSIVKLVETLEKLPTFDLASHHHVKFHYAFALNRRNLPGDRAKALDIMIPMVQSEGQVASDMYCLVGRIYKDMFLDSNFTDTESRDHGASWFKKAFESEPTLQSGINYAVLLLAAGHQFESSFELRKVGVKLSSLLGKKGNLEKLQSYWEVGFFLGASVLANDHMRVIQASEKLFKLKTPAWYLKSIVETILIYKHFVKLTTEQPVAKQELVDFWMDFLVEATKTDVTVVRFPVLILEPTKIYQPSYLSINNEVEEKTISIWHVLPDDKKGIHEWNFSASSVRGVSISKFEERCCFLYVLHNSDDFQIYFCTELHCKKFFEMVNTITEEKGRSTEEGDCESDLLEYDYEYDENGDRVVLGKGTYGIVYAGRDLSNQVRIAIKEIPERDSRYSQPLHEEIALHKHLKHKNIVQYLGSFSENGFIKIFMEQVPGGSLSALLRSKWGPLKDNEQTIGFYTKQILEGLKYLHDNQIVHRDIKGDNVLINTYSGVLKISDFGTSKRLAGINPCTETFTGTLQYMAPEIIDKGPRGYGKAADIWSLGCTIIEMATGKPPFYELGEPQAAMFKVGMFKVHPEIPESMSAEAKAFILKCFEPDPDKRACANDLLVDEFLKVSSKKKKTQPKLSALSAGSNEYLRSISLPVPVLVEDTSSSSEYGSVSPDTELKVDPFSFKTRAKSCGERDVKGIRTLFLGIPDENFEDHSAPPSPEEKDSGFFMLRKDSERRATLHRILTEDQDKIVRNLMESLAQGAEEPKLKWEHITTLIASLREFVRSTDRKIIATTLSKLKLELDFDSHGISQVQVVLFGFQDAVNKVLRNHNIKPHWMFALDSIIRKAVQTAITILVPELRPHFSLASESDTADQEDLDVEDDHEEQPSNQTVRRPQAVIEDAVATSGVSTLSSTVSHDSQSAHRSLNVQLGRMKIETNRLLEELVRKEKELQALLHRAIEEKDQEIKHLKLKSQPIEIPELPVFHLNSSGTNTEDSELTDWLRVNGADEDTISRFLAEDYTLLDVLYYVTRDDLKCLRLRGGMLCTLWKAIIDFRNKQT

The remaining binding of `CCCCC(=O)Nc1ccc(-c2ccc3ncn(CCC)c(=O)c3c2)cn1` is reported as 91% (binding, competition with immobilised ligand; 0.5 µM).
`Cc1ccc(NC(=O)c2ccnc(C(F)(F)F)c2)cc1-c1cc(OCCO)nc(N2CCOCC2)c1` gave a remaining binding of 92% (binding; 1 µM).
With `COc1ccc2oc(-c3ccc4nc(N)oc4c3)c/c(=N\c3ccccc3NC(=O)CCN)c2c1` the remaining binding was 100% (binding; 1 µM).
For `Cc1cc(O)c(-c2ccc([C@@H](C)CN(C)C)cc2)c2c1[nH]c(=O)c1sccc12`, the inhibition was -7.51% (enzyme activity, inhibitor; 0.1 µM).
`CO[C@@H]1[C@H](N(C)C(=O)c2ccccc2)C[C@H]2O[C@]1(C)n1c3ccccc3c3c4c(c5c6ccccc6n2c5c31)C(=O)NC4` gave an inhibition of 0% (enzyme activity, inhibitor; 1 µM).
The inhibition of `C#Cc1cc(-c2cc(Nc3nc(N[C@@H](C)c4ccc(F)cn4)ncc3Cl)n[nH]2)ccc1C=O` is reported as 4.04% (enzyme activity, inhibitor; 0.2 µM).
For `C=CC(=O)N1CCC[C@@H](n2nc(-c3ccc(Oc4ccccc4)cc3)c3c(N)ncnc32)C1`, the inhibition was 10% (enzyme activity, inhibitor; 1 µM).
The remaining binding of `CN1CCN(C(=O)c2ccc(NC(=O)Nc3ccc(N(C)c4ccnc(Nc5ccc(CS(C)(=O)=O)cc5)n4)cc3)cc2)CC1` is reported as 100% (binding; 1 µM).
